How the values were obtained:
[1] = tested on: HepG2; assay: Antiproliferative activity against human HepG2 cells after 24 hrs by MTT assay; assay type: functional, cell-based; details: HepG2, 24 h
[2] = tested on: A549; assay: Antiproliferative activity against human A549 cells after 24 hrs by MTT assay; assay type: functional, cell-based; details: A549, 24 h
[3] = tested on: K562; assay: Antiproliferative activity against human K562 cells after 24 hrs by MTT assay; assay type: functional, cell-based; details: K562, 24 h
[4] = Antiproliferative activity against […] cells after 24 hrs by MTT assay; assay type: functional, cell-based; details: LL/2, 24 h
[5] = tested on: A2780; assay: Antiproliferative activity against human A2780 cells after 24 hrs by MTT assay; assay type: functional, cell-based; details: A2780, 24 h
[6] = Antiproliferative activity against human SPCA1 cells after 24 hrs by MTT assay; assay type: functional, cell-based; details: SPCA1, 24 h
[7] = tested on: A549; assay: Antiproliferative activity against human A549 cells by MTT assay; assay type: functional, cell-based
Method in brief: (§1)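 Cells from the Institute of Cell Biology, CAS (Shanghai), grown in RPMI-1640 with 10% FBS and 100 U/mL penicillin-streptomycin at 37 °C under 5% CO2. Cells were exposed to compounds for 48 h, and viability was read by MTT (or MTS). IC50, the concentration giving 50% inhibition, was calculated by the Logit method. Data are representative of 3 independent experiments.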

[8] = tested on: K562; assay: Antiproliferative activity against human K562 cells by MTT assay; assay type: functional, cell-based; method in brief: as §1
[9] = Antiproliferative activity against human SPCA1 cells by MTT assay; assay type: functional, cell-based
[10] = Partition coefficient, log P of the compound; assay type: physicochemical; details: octanol/water
[11] = tested on: K562; assay: Antiproliferative activity against human K562 cells after 48 hrs by MTT assay; assay type: functional, cell-based; details: K562, 48 h; method in brief: as §1
[12] = tested on: HepG2; assay: Antiproliferative activity against human HepG2 cells after 48 hrs by MTT assay; assay type: functional, cell-based; details: HepG2, 48 h; method in brief: as §1
[13] = Selectivity index, ratio of IC50 for HUVEC to IC50 for human K562 cells; assay type: toxicity; details: HUVEC versus K562 cells, read-out: Ratio IC50
Method in brief: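 K562 tumor cells and HUVEC grown in RPMI-1640 with 10% FBS and penicillin-streptomycin at 37 °C under 5% CO2. Viability was read by MTT or MTS assay, with tumor cells exposed to compounds for 48 h. IC50 values came from the Logit method across 3 independent experiments. The index is HUVEC IC50 divided by K562 IC50.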

[14] = tested on: HepG2; assay: Antiproliferative activity against human HepG2 cells after 72 hrs by MTT assay; assay type: functional, cell-based; details: HepG2, 72 h
[15] = tested on: HCT-116; assay: Antiproliferative activity against human HCT116 cells after 72 hrs by MTT assay; assay type: functional, cell-based; details: HCT-116, 72 h
[16] = Antiproliferative activity against mouse C26 cells; assay type: functional, cell-based
[17] = tested on: HeLa; assay: Antiproliferative activity against human HeLa cells; assay type: functional, cell-based

C=CCc1ccc(O)c(-c2cc(C=O)c(O)c(CC=C)c2)c1
IC50 [1]: 20.2 µM
IC50 [2]: 34.1 µM
IC50 [3]: 11.6 µM
IC50 [4]: 31.3 µM
IC50 [5]: 17.8 µM
IC50 [6]: 37.3 µM
IC50 [7]: 49 µM
IC50 [8]: 19.7 µM
IC50 [9]: 22.8 µM
logP [10]: 4.51

C=CCc1ccc(O)c(-c2ccc(O)c(CC=C)c2)c1 [HONOKIOL]
IC50 [11]: 23.9 µM
IC50 [12]: 34.3 µM
selectivity ratio [13]: 2.2
IC50 [14]: 33.9 µM
IC50 [15]: 19.1 µM
IC50 [1]: 32.9 µM
IC50 [2]: 34.1 µM
IC50 [3]: 22.1 µM
IC50 [4]: 65.3 µM
IC50 [6]: 37.3 µM
IC50 [7]: 29.7 µM
IC50 [8]: 28.4 µM
IC50 [9]: 41.3 µM
IC50 [16]: 65.1 µM
IC50 [17]: 62 µM
logP [10]: 5

Reference: ChEMBL document CHEMBL4346736, “Anti-proliferative activity and structure-activity relationship of honokiol derivatives” (Bioorg Med Chem, 2019)
